In ChEMBL document CHEMBL3779898, “3,3'-OH curcumin causes apoptosis in HepG2 cells through ROS-mediated pathway” (Eur J Med Chem, 2016):
Blank lines part the entries; values can stand above or below the compound they belong to. The source made the active and inactive calls. No cut-off for these calls is given here.

Tests used:
HepG2 [1] = test: Cytotoxicity against human HepG2 cells assessed as reduction in cell viability after 48 hrs by MTT assay; assay type: functional, cell-based; conditions: HepG2, 48 h
Summary of the method: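 HepG2 seeded at 3×10^3/well, grown 24 h, then exposed to compounds for 48 h. MTT (0.5 mg/mL) added for 4 h, formazan dissolved in DMSO, absorbance read at 570 nm. IC50 = concentration giving 50% loss of viability; mean ± SD of three determinations.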

HepG2 [2] = test: Induction of apoptosis in human HepG2 cells assessed as late apoptotic cells at 50 uM after 24 hrs pretreated with 5 mM N-acetylcysteine for 1 hr by Annexin V-FITC/propidium iodide staining based flow cytometry (reference value: 5.4%); assay type: functional
Summary of the method: (§1)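 HepG2 plated at 5×10^5/well, grown 24 h, then treated 24 h; where indicated, 1 h pretreatment with 5 mM GSH or NAC. Cells stained with Annexin V-FITC/PI; 10,000 cells per sample analysed by flow cytometry into early apoptotic, late apoptotic and necrotic quadrants; triplicate.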

HepG2 [3] = test: Induction of apoptosis in human HepG2 cells assessed as late apoptotic cells at 37.5 uM after 24 hrs by Annexin V-FITC/propidium iodide staining based flow cytometry (reference value: 5.4%); assay type: functional; summary of the method: as §1
HepG2 [4] = test: Induction of intracellular ROS production in human HepG2 cells at 50 uM after 3 to 6 hrs by DCFH-DA staining based flow cytometry in presence of 5mM N-acetylcysteine; assay type: functional, cell-based
Summary of the method: (§2)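 HepG2 pretreated 1 h with 5 mM GSH or 5 mM NAC, then exposed to 50 μM compound for the indicated time; loaded with 3 μM DCFH-DA for 30 min at 37 °C in the dark, washed with PBS, DCF fluorescence read by flow cytometry (ex 488, em 530 nm).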

HepG2 [5] = test: Induction of lipid peroxidation in human HepG2 cells assessed as increase in malondialdehyde formation at 50 uM after 18 hrs relative to control; assay type: functional
Summary of the method: (§3)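 HepG2 (5×10^5/well) grown 24 h, treated 18 h at 6.25, 25, 37.5 or 50 μM, lysed in ice-cold water by freeze–thaw. Lysate heated 1 h at 95 °C with 0.4% thiobarbituric acid, 0.5% SDS, 9.4% acetic acid (pH 3.5), centrifuged, A532 read. MDA quantified against a tetramethoxypropane standard curve, expressed as pmol/mg protein; triplicate.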

HepG2 [6] = test: Induction of mitochondrial membrane potential loss in human HepG2 cells at 50 uM after 18 hrs by rhodamine 123 staining based flow cytometry in presence of 5mM N-acetylcysteine; assay type: functional, cell-based
Summary of the method: (§4)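 HepG2 pretreated 1 h with 5 mM GSH or 5 mM NAC, then exposed to 50 μM compound for the indicated time; Rhodamine 123 fluorescence measured by flow cytometry; triplicate.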

HepG2 [7] = test: Induction of apoptosis in human HepG2 cells assessed as necrotic cells at 12.5 uM after 24 hrs by Annexin V-FITC/propidium iodide staining based flow cytometry (reference value: 1.6%); assay type: functional; summary of the method: as §1
HepG2 [8] = test: Induction of apoptosis in human HepG2 cells assessed as early apoptotic cells at 12.5 uM after 24 hrs by Annexin V-FITC/propidium iodide staining based flow cytometry (reference value: 2.8%); assay type: functional; summary of the method: as §1
HepG2 [9] = test: Induction of apoptosis in human HepG2 cells assessed as early apoptotic cells at 50 uM after 24 hrs pretreated with 5 mM N-acetylcysteine for 1 hr by Annexin V-FITC/propidium iodide staining based flow cytometry (reference value: 2.8%); assay type: functional; summary of the method: as §1
HepG2 [10] = test: Cellular uptake in human HepG2 cells at 50 uM after 1 hr; assay type: ADME, cell-based; conditions: hepg2, 1 h
Summary of the method: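 HepG2 cells exposed to 50 μM for varying incubation periods; cells lysed, lysate extracted with methanol, and uptake estimated by absorbance of the extract.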

HepG2 [11] = test: Induction of apoptosis in human HepG2 cells assessed as necrotic cells at 50 uM after 24 hrs by Annexin V-FITC/propidium iodide staining based flow cytometry (reference value: 1.6%); assay type: functional; summary of the method: as §1
HepG2 [12] = test: Induction of apoptosis in human HepG2 cells assessed as late apoptotic cells at 25 uM after 24 hrs by Annexin V-FITC/propidium iodide staining based flow cytometry (reference value: 5.4%); assay type: functional; summary of the method: as §1
HepG2 [13] = test: Induction of apoptosis in human HepG2 cells assessed as early apoptotic cells at 50 uM after 24 hrs pretreated with 5 mM glutathione for 1 hr by Annexin V-FITC/propidium iodide staining based flow cytometry (reference value: 2.8%); assay type: functional; summary of the method: as §1
HepG2 [14] = test: Induction of apoptosis in human HepG2 cells assessed as early apoptotic cells at 37.5 uM after 24 hrs by Annexin V-FITC/propidium iodide staining based flow cytometry (reference value: 2.8%); assay type: functional; summary of the method: as §1
HepG2 [15] = test: Induction of apoptosis in human HepG2 cells assessed as necrotic cells at 50 uM after 24 hrs pretreated with 5 mM N-acetylcysteine for 1 hr by Annexin V-FITC/propidium iodide staining based flow cytometry (reference value: 1.6%); assay type: functional; summary of the method: as §1
HepG2 [16] = test: Induction of apoptosis in human HepG2 cells assessed as late apoptotic cells at 12.5 uM after 24 hrs by Annexin V-FITC/propidium iodide staining based flow cytometry (reference value: 5.4%); assay type: functional; summary of the method: as §1
HepG2 [17] = test: Cytotoxicity against human HepG2 cells assessed as reduction in cell viability at 50 uM after 48 hrs by MTT assay in presence of 5mM glutathione; assay type: functional, cell-based
Summary of the method: (§5)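 HepG2 cells pretreated 1 h with 5 mM NAC or 5 mM GSH, then exposed to 50 μM test compound; viability measured by MTT (0.5 mg/mL, 4 h, DMSO solubilisation, 570 nm).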

HepG2 [18] = test: Cytotoxicity against human HepG2 cells assessed as reduction in cell viability at 50 uM after 48 hrs by MTT assay in presence of 5mM N-acetylcysteine; assay type: functional, cell-based; summary of the method: as §5
HepG2 [19] = test: Induction of lipid peroxidation in human HepG2 cells assessed as increase in malondialdehyde formation after 18 hrs; assay type: functional, cell-based; summary of the method: as §3
HepG2 [20] = test: Induction of apoptosis in human HepG2 cells assessed as necrotic cells at 37.5 uM after 24 hrs by Annexin V-FITC/propidium iodide staining based flow cytometry (reference value: 1.6%); assay type: functional; summary of the method: as §1
HepG2 [21] = test: Induction of intracellular ROS production in human HepG2 cells at 50 uM after 6 hrs by DCFH-DA staining based flow cytometry relative to control; assay type: functional
Summary of the method: (§6)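 Cells treated with 50 μM compound for 6 h, with or without 1 h catalase pretreatment; stained with 3 μM DCFH-DA for 30 min at 37 °C in the dark, washed, DCF fluorescence read by flow cytometry (488/530 nm); triplicate.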

HepG2 [22] = test: Induction of apoptosis in human HepG2 cells assessed as late apoptotic cells at 50 uM after 24 hrs by Annexin V-FITC/propidium iodide staining based flow cytometry (reference value: 5.4%); assay type: functional; summary of the method: as §1
HepG2 [23] = test: Potency index, ratio of curcumin IC50 to compound IC50 for human HepG2 cells; assay type: functional
Summary of the method: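 Derived from MTT IC50 values in HepG2 after 48 h treatment, means of three determinations.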

HepG2 [24] = test: Induction of apoptosis in human HepG2 cells assessed as early apoptotic cells at 25 uM after 24 hrs by Annexin V-FITC/propidium iodide staining based flow cytometry (reference value: 2.8%); assay type: functional; summary of the method: as §1
HepG2 [25] = test: Induction of intracellular ROS production in human HepG2 cells assessed as decrease in GSH/GSSG ratio at 50 uM incubated for 6 hrs by glutathione reductase-DTNB recycling assay relative to control; assay type: functional
Summary of the method: (§7)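 HepG2 (5×10^5/well) grown 24 h, treated 6 h, then lysed in ice-cold 10 mM HCl by three freeze–thaw cycles; part of lysate used for protein. Proteins precipitated with 6.5% 5-sulfosalicylic acid; supernatant assayed for total GSH and GSSG by glutathione reductase–DTNB recycling; triplicate.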

HepG2 [26] = test: Induction of intracellular ROS production in human HepG2 cells assessed as decrease in GSH/GSSG ratio incubated for 6 hrs by glutathione reductase-DTNB recycling assay; assay type: functional, cell-based; summary of the method: as §7
HepG2 [27] = test: Induction of apoptosis in human HepG2 cells assessed as late apoptotic cells at 50 uM after 24 hrs pretreated with 5 mM glutathione for 1 hr by Annexin V-FITC/propidium iodide staining based flow cytometry (reference value: 5.4%); assay type: functional; summary of the method: as §1
HepG2 [28] = test: Induction of mitochondrial membrane potential loss in human HepG2 cells at 50 uM after 18 hrs by rhodamine 123 staining based flow cytometry in presence of 5mM glutathione; assay type: functional, cell-based; summary of the method: as §4
Serum = test: Stability in RPMI-1640 medium containing 10% fetal calf serum at 25 uM incubated for 20 to 120 mins at 25 degC; assay type: ADME, Bos taurus; conditions: cattle
HepG2 [29] = test: Induction of apoptosis in human HepG2 cells assessed as early apoptotic cells at 50 uM after 24 hrs by Annexin V-FITC/propidium iodide staining based flow cytometry (reference value: 2.8%); assay type: functional; summary of the method: as §1
HepG2 [30] = test: Induction of apoptosis in human HepG2 cells after 24 hrs by Annexin V-FITC/propidium iodide staining based flow cytometry; assay type: functional, cell-based; summary of the method: as §1
HepG2 [31] = test: Induction of intracellular ROS production in human HepG2 cells at 50 uM after 6 hrs by DCFH-DA staining based flow cytometry in presence of catalase; assay type: functional, cell-based; summary of the method: as §6
HepG2 [32] = test: Induction of apoptosis in human HepG2 cells assessed as necrotic cells at 50 uM after 24 hrs pretreated with 5 mM glutathione for 1 hr by Annexin V-FITC/propidium iodide staining based flow cytometry (reference value: 1.6%); assay type: functional; summary of the method: as §1
HepG2 [33] = test: Induction of apoptosis in human HepG2 cells assessed as necrotic cells at 25 uM after 24 hrs by Annexin V-FITC/propidium iodide staining based flow cytometry (reference value: 1.6%); assay type: functional; summary of the method: as §1
HepG2 [34] = test: Induction of intracellular ROS production in human HepG2 cells at 50 uM after 3 to 6 hrs by DCFH-DA staining based flow cytometry in presence of 5mM glutathione; assay type: functional, cell-based; summary of the method: as §2
HepG2 [35] = test: Induction of superoxide radical generation production in human HepG2 cells at 50 uM incubated for 6 hrs by DHE staining based flow cytometry; assay type: functional, cell-based
Summary of the method: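 Cells incubated 6 h with 50 μM compound, stained with 3 μM DHE for 30 min at 37 °C in the dark, and analysed by flow cytometry; triplicate.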

SMILES: COc1ccc(/C=C/C(=O)CC(=O)/C=C/c2ccc(OC)cc2)cc1
- IC50 (HepG2 [1]): > 200 µM

- Drug uptake (HepG2 [10]): Active
- Stability (Serum): Stable
SMILES: O=C(/C=C/c1cccc(O)c1)CC(=O)/C=C/c1cccc(O)c1
- Activity (HepG2 [2]): 6.8%
- Activity (HepG2 [3]): 28.5%
- Activity (HepG2 [4]): inactive
- IC50 (HepG2 [1]): 15.1 µM
- fold change (FC) (HepG2 [5]): 1
- Activity (HepG2 [6]): inactive
- Activity (HepG2 [7]): 2.8%
- Activity (HepG2 [8]): 2.8%
- Activity (HepG2 [9]): 2.8%
- Activity (HepG2 [11]): 7.6%
- Activity (HepG2 [12]): 12.4%
- Activity (HepG2 [13]): 3%
- Activity (HepG2 [14]): 19.1%
- Activity (HepG2 [15]): 2.2%
- Activity (HepG2 [16]): 5.7%
- Activity (HepG2 [17]): inactive
- Activity (HepG2 [18]): inactive
- Activity (HepG2 [19]): Dose-dependent effect
- Activity (HepG2 [20]): 45%
- fold change (FC) (HepG2 [21]): 5
- Activity (HepG2 [22]): 80.2%
- Ratio IC50 (HepG2 [23]): 3.5
- Activity (HepG2 [24]): 7%
- fold change (FC) (HepG2 [25]): 2
- Activity (HepG2 [26]): Dose-dependent effect
- Activity (HepG2 [27]): 6.3%
- Activity (HepG2 [28]): inactive
- Activity (HepG2 [29]): 1.4%
- Activity (HepG2 [30]): Dose-dependent effect
- Activity (HepG2 [31]): inactive
- Activity (HepG2 [32]): 2%
- Activity (HepG2 [33]): 7%
- Activity (HepG2 [34]): inactive
- Activity (HepG2 [35]): inactive

SMILES: O=C(/C=C/c1ccccc1O)CC(=O)/C=C/c1ccccc1O
- IC50 (HepG2 [1]): 50 µM
